“Also recorded” adds a separate entry of the source. Like-named read-outs stand apart in the source and are kept apart here.
Tests used:
[1] = Safety and DLT evaluation; type: in vivo, human
[2] = tested on: HR+/HER2− advanced breast cancer; assay: Efficacy by RECIST 1.1, additional 21 patients; type: in vivo, human
Method in brief: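 Additional cohort of 21 postmenopausal women aged ≤65 years. All had ER- and/or PR-positive (>1%) disease, ECOG 0–1 and progression after letrozole/anastrozole, with no prior HDAC inhibitor. […] Response was assessed by RECIST 1.1, with CR/PR confirmed at least 4 weeks after the initial response.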

[3] = tested on: HR+/HER2− advanced breast cancer; assay: Efficacy by RECIST 1.1, Stage I/II patients; type: in vivo, human; conditions: for Clinical response: CR (number of patients) / Clinical response: PD (number of patients) / Clinical response: PR (number of patients) / Clinical response: SD (number of patients): with exemestane in Stage II
[4] = type: in vivo, human
[5] = Stage I, 5 mg/week monotherapy, n=12
[6] = Stage I, 7 mg/week monotherapy, n=3
[7] = most common grade 3/4 AEs, 19 dose-escalation patients, stage not stated
[8] = additional 21 patients, entinostat 5 mg/week + exemestane 25 mg/day

Nc1ccccc1NC(=O)c1ccc(CNC(=O)OCc2cccnc2)cc1 [Entinostat]
Thrombocytopenia, entinostat-related AE of all grades [1, 5]: 2 (16.7) No. (%) | Γ-GT elevation, entinostat-related AE of all grades [1, 5]: 2 (16.7) No. (%) | α-HBDH elevation, entinostat-related AE of all grades [1, 5]: 2 (16.7) No. (%) | AKP elevation, entinostat-related AE of all grades [1, 6]: 0 No. (%) | ALT elevation, entinostat-related AE of all grades [1, 6]: 0 No. (%) | AST elevation, entinostat-related AE of all grades [1, 6]: 0 No. (%) | Abdominal pain, entinostat-related AE of all grades [1, 6]: 0 No. (%) | Anemia, entinostat-related AE of all grades [1, 6]: 0 No. (%) | Back pain, entinostat-related AE of all grades [1, 6]: 0 No. (%) | Chest pain, entinostat-related AE of all grades [1, 6]: 0 No. (%) | Creatine increase, entinostat-related AE of all grades [1, 6]: 0 No. (%) | Creatinine phosphokinase increase, entinostat-related AE of all grades [1, 6]: 0 No. (%) | Debilitation, entinostat-related AE of all grades [1, 6]: 0 No. (%) | Diarrhea, entinostat-related AE of all grades [1, 6]: 0 No. (%) | Fatigue, entinostat-related AE of all grades [1, 6]: 0 No. (%) | Flatulence, entinostat-related AE of all grades [1, 6]: 0 No. (%) | Headache, entinostat-related AE of all grades [1, 6]: 0 No. (%) | Hypoalbuminemia, entinostat-related AE of all grades [1, 6]: 0 No. (%) | Hypocalcemia, entinostat-related AE of all grades [1, 6]: 0 No. (%) | Hypokalemia, entinostat-related AE of all grades [1, 6]: 0 No. (%) | Hypoproteinemia, entinostat-related AE of all grades [1, 6]: 0 No. (%) | LDH increase, entinostat-related AE of all grades [1, 6]: 0 No. (%) | Leukopenia, entinostat-related AE of all grades [1, 6]: 0 No. (%) | Limb pain, entinostat-related AE of all grades [1, 6]: 0 No. (%) | Nausea, entinostat-related AE of all grades [1, 6]: 0 No. (%) | Neutropenia, entinostat-related AE of all grades [1, 6]: 2 (66.7) No. (%) | Palpitation, entinostat-related AE of all grades [1, 6]: 0 No. (%) | Serum Ca^2+ decrease, entinostat-related AE of all grades [1, 6]: 0 No. (%) | Serum Na+ decrease, entinostat-related AE of all grades [1, 6]: 0 No. (%) | Serum albumin decrease, entinostat-related AE of all grades [1, 6]: 0 No. (%) | Serum phosphate decrease, entinostat-related AE of all grades [1, 6]: 0 No. (%) | Serum urea increase, entinostat-related AE of all grades [1, 6]: 0 No. (%) | Thrombocytopenia, entinostat-related AE of all grades [1, 6]: 0 No. (%) | Γ-GT elevation, entinostat-related AE of all grades [1, 6]: 0 No. (%) | α-HBDH elevation, entinostat-related AE of all grades [1, 6]: 0 No. (%) | Patients with entinostat-related AEs ([1]; Stage I, all 19 patients): 100% | Dose-limiting toxicity (DLT) in Stage I ([1]; all dose groups (3, 5, 7 mg/week)): no patients experienced a DLT; also recorded: no DLT events occurred | Grade 3/4 neutropenia [1, 7]: 31.6% | Grade 3/4 thrombocytopenia [1, 7]: 15.8% | Median tolerance limit (MLT) ([1]; throughout the trial, up to 7 mg/week): not achieved | ORR (CR+PR) ([2]; 21 patients, entinostat 5 mg + exemestane 25 mg, 95% CI: 1.17–30.38): 9.52% | Clinical benefit rate (CBR, CR+PR+SD over 24 weeks) ([2]; 21 patients, entinostat 5 mg + exemestane 25 mg, 95% CI: 21.82–65.98): 42.86% | Median progression-free survival [2, 8]: 9.41 months | Clinical response: CR (number of patients) ([3]; 3 mg (n = 2)): 0 | Clinical response: PD (number of patients) ([3]; 3 mg (n = 2)): 1 | Clinical response: PR (number of patients) ([3]; 3 mg (n = 2)): 0 | Clinical response: SD (number of patients) ([3]; 3 mg (n = 2)): 1 | Clinical response: CR (number of patients) ([3]; 5 mg (n = 9)): 0 | Clinical response: PD (number of patients) ([3]; 5 mg (n = 9)): 6 | Clinical response: PR (number of patients) ([3]; 5 mg (n = 9)): 2 | Clinical response: SD (number of patients) ([3]; 5 mg (n = 9)): 1 | PFS ([3]; 5 mg group, from first dose of entinostat, 95% CI: 78–201): 85.5 days | Clinical response: CR (number of patients) ([3]; 7 mg→5 mg (n = 3)): 0 | Clinical response: PD (number of patients) ([3]; 7 mg→5 mg (n = 3)): 2 | Clinical response: PR (number of patients) ([3]; 7 mg→5 mg (n = 3)): 0 | Clinical response: SD (number of patients) ([3]; 7 mg→5 mg (n = 3)): 1 | Overall response rate (ORR, CR+PR) ([3]; 14 evaluated patients, 2/14): 14.3% | Patients achieving CR ([3]; 14 evaluated patients, all cohorts): none | Patients with stable disease ([3]; 14 evaluated patients, all three treatment groups): Three | Patients with PD ([3]; 14 evaluated patients, three groups): Nine | Patients with stable disease (> 12 weeks) ([3]; extended treatment stage, entinostat 3 or 5 mg/week + exemestane 25 mg/day): three | Grade 3/4 anemia [4, 8]: 9.5% | Grade 3/4 fatigue [4, 8]: 9.5% | Grade 3/4 neutropenia [4, 8]: 38% | Grade 3/4 thrombocytopenia [4, 8]: 9.5% | Occurrence rate of thrombocytopenia ([4]; entinostat in combination with exemestane, as quoted in Discussion): 10%
